Data as given in ChEMBL document CHEMBL5247578, “Effective synthesis of benzimidazoles-imidazo[1,2-a]pyrazine conjugates: A comparative study of mono-and bis-benzimidazoles for antitumor activity” (Eur J Med Chem, 2019).

Assays:
HEK293 = test: Cytotoxicity against human HEK293 cells assessed as reduction in cell viability at 0.0000001 M incubated for 48 hrs by MTT colorimetric assay relative to control; format: toxicity, cell-based; conditions: hek293, 48 h, 0.1 µM, dose 100 nM
OVCAR-5 = test: Antiproliferative activity against human OVCAR-5 cells assessed as cell growth at 0.00000001 M incubated for 48 hrs by SRB assay relative to control; format: functional; conditions: dose 10 nM, read-out: Activity
SR = test: Antiproliferative activity against human SR cells assessed as cell growth at 0.00000001 M incubated for 48 hrs by SRB assay relative to control; format: functional; conditions: dose 10 nM, read-out: Activity
A549 = test: Antiproliferative activity against human A549 cells assessed as cell growth at 0.00000001 M incubated for 48 hrs by SRB assay relative to control; format: functional; conditions: dose 10 nM, read-out: Activity
In short: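 NCI-60 five-dose screen over 10^-4–10^-8 M (10-fold dilutions). Cells grown in RPMI 1640 with 5% FBS and 2 mM L-glutamine, seeded at 5,000–40,000 cells/well and preincubated 24 h. Drug from DMSO stock, 48 h at 37 °C, 5% CO2. Adherent cells TCA-fixed and stained with 0.4% SRB; A515 read. Percent growth = (Ti−Tz)/(C−Tz)×100, or (Ti−Tz)/Tz×100 when Ti<Tz.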

NCI-H23 [1] = test: Antiproliferative activity against human NCI-H23 cells assessed as cell growth at 0.00000001 M incubated for 48 hrs by SRB assay relative to control; format: functional; conditions: dose 10 nM, read-out: Activity
SF-268 = test: Antiproliferative activity against human SF-268 cells assessed as cell growth at 0.00000001 M incubated for 48 hrs by SRB assay relative to control; format: functional; conditions: dose 10 nM, read-out: Activity
SNB-75 = test: Antiproliferative activity against human SNB-75 cells assessed as cell growth at 0.00000001 M incubated for 48 hrs by SRB assay relative to control; format: functional; conditions: dose 10 nM, read-out: Activity
IGROV-1 = test: Antiproliferative activity against human IGROV-1 cells assessed as cell growth inhibition by measuring lethal concentration incubated for 48 hrs by sulforhodamine B assay; format: functional; conditions: read-out: LC50 (the source's name)
Malme-3M = test: Antiproliferative activity against human Malme-3M cells assessed as cell growth inhibition by measuring lethal concentration incubated for 48 hrs by sulforhodamine B assay; format: functional; conditions: read-out: LC50 (the source's name)
NCI-H460 = test: Antiproliferative activity against human NCI-H460 cells assessed as cell growth inhibition by measuring lethal concentration incubated for 48 hrs by sulforhodamine B assay; format: functional; conditions: read-out: LC50 (the source's name)
NCI-H23 [2] = test: Antiproliferative activity against human NCI-H23 cells assessed as cell growth inhibition by measuring lethal concentration incubated for 48 hrs by sulforhodamine B assay; format: functional; conditions: read-out: LC50 (the source's name)
PC-3 = test: Growth inhibition against human PC-3 cells assessed as total growth inhibitory concentration incubated for 48 hrs by sulforhodamine B assay; format: functional
SNB-19 = test: Growth inhibition against human SNB-19 cells assessed as total growth inhibitory concentration incubated for 48 hrs by sulforhodamine B assay; format: functional
HL-60 [3] = test: Growth inhibition against human HL-60 cells assessed as total growth inhibitory concentration incubated for 48 hrs by sulforhodamine B assay; format: functional
A498 = test: Growth inhibition against human A498 cells incubated for 48 hrs by sulforhodamine B assay; format: functional
SF-295 = test: Growth inhibition against human SF-295 cells incubated for 48 hrs by sulforhodamine B assay; format: functional
MOLT-4 = test: Growth inhibition against human MOLT-4 cells incubated for 48 hrs by sulforhodamine B assay; format: functional
CCRF-CEM = test: Growth inhibition against human CCRF-CEM cells incubated for 48 hrs by sulforhodamine B assay; format: functional
HL-60 [4] = test: Antiproliferative activity against human HL-60 cells assessed as cell growth at 0.0000001 M incubated for 48 hrs by SRB assay relative to control; format: functional; conditions: dose 100 nM, read-out: Activity
In short: (§1)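 NCI-60 five-dose screen (10^-4 to 10^-8 M). Cells grown in RPMI 1640 with 5% FBS and 2 mM L-glutamine, plated at 5,000-40,000 cells/well and preincubated 24 h. Drug given from DMSO stock, then 48 h at 37 °C, 5% CO2. For adherent lines, cells fixed with cold TCA, SRB-stained and read at 515 nm. Percent growth taken against time-zero and untreated control.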

SF-539 = test: Antiproliferative activity against human SF-539 cells assessed as cell growth at 0.0000001 M incubated for 48 hrs by SRB assay relative to control; format: functional; conditions: dose 100 nM, read-out: Activity
U-251 = test: Antiproliferative activity against human U-251 cells assessed as cell growth at 0.0000001 M incubated for 48 hrs by SRB assay relative to control; format: functional; conditions: dose 100 nM, read-out: Activity
SK-MEL-28 = test: Antiproliferative activity against human SK-MEL-28 cells assessed as cell growth at 0.0000001 M incubated for 48 hrs by SRB assay relative to control; format: functional; conditions: dose 100 nM, read-out: Activity
RXF 393 = test: Antiproliferative activity against human RXF 393 cells assessed as cell growth at 0.0000001 M incubated for 48 hrs by SRB assay relative to control; format: functional; conditions: dose 100 nM, read-out: Activity
SN12C [5] = test: Antiproliferative activity against human SN12C cells assessed as cell growth at 0.0000001 M incubated for 48 hrs by SRB assay relative to control; format: functional; conditions: dose 100 nM, read-out: Activity
SW-620 = test: Antiproliferative activity against human SW620 cells assessed as cell growth at 0.000001 M incubated for 48 hrs by SRB assay relative to control; format: functional; conditions: read-out: Activity
SN12C [6] = test: Antiproliferative activity against human SN12C cells assessed as cell growth at 0.000001 M incubated for 48 hrs by SRB assay relative to control; format: functional; conditions: read-out: Activity
MCF7 = test: Antiproliferative activity against human MCF7 cells assessed as cell growth at 0.000001 M incubated for 48 hrs by SRB assay relative to control; format: functional; conditions: read-out: Activity
Hs-578T = test: Antiproliferative activity against human Hs-578T cells assessed as cell growth at 0.000001 M incubated for 48 hrs by SRB assay relative to control; format: functional; conditions: read-out: Activity
In short: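 NCI-60 five-dose mode, 10^-4 to 10^-8 M in 10-fold steps. RPMI 1640, 5% FBS, 2 mM L-glutamine; 24 h preincubation, then 48 h drug exposure at 37 °C. Stocks in DMSO at 400× the top concentration, diluted in medium with gentamicin. TCA fixation, SRB staining, absorbance at 515 nm. Percent growth from time-zero (Tz), control (C) and test (Ti) readings.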

EKVX = test: Antiproliferative activity against human EKVX cells assessed as cell growth at 0.00001 M incubated for 48 hrs by SRB assay relative to control; format: functional; conditions: read-out: Activity; in short: as §1
HT-29 = test: Antiproliferative activity against human HT-29 cells assessed as cell growth at 0.00001 M incubated for 48 hrs by SRB assay relative to control; format: functional; conditions: read-out: Activity; in short: as §1
MDA-MB-435 = test: Antiproliferative activity against human MDA-MB-435 cells assessed as cell growth at 0.00001 M incubated for 48 hrs by SRB assay relative to control; format: functional; conditions: read-out: Activity
HCC 2998 = test: Antiproliferative activity against human HCC 2998 cells assessed as cell growth at 0.0001 M incubated for 48 hrs by SRB assay relative to control; format: functional; conditions: read-out: Activity; in short: as §1
UACC-62 = test: Antiproliferative activity against human UACC-62 cells assessed as cell growth at 0.0001 M incubated for 48 hrs by SRB assay relative to control; format: functional; conditions: read-out: Activity

Structure (SMILES)	Activity (HEK293) [%]	growth at 0.01 µM (OVCAR-5) [%]	growth at 0.01 µM (SR) [%]	growth at 0.01 µM (A549) [%]	growth at 0.01 µM (NCI-H23 [1]) [%]	growth at 0.01 µM (SF-268) [%]	growth at 0.01 µM (SNB-75) [%]	CC50 (IGROV-1) [nM]	CC50 (Malme-3M) [nM]	CC50 (NCI-H460) [nM]	CC50 (NCI-H23 [2]) [nM]	TGI (PC-3) [nM]	TGI (SNB-19) [nM]	TGI (HL-60 [3]) [nM]	GI50 (A498) [nM]	GI50 (SF-295) [nM]	GI50 (MOLT-4) [nM]	GI50 (CCRF-CEM) [nM]	growth at 0.1 µM (HL-60 [4]) [%]	growth at 0.1 µM (SF-539) [%]	also measured
c1ccc(Cn2cnc3ccc(-c4nc(-c5ccc6c(c5)ncn6C5CCCCC5)cn5ccnc45)cc32)cc1	13.6	89	98	105	94	96	81	> 100000	> 100000	> 100000	1330	7550	> 100000	6650	1860	1420	1670	2180	113	92	growth at 0.1 µM (U-251): 107%; growth at 0.1 µM (SK-MEL-28): 96%; growth at 0.1 µM (RXF 393): 105%; growth at 0.1 µM (SN12C [5]): 101%; growth at 1 µM (SW-620): 108%; growth at 1 µM (SN12C [6]): 95%; growth at 1 µM (MCF7): 87%; growth at 1 µM (Hs-578T): 88%; growth at 10 µM (EKVX): -31%; growth at 10 µM (HT-29): -48%; growth at 10 µM (MDA-MB-435): -32%; growth at 100 µM (HCC 2998): -89%; growth at 100 µM (UACC-62): 9%
COc1ccc(-c2cn3ccnc3c(-c3ccc4ncn(C5CCCCC5)c4c3)n2)cc1	14.79	86	102	102	97	96	78	> 100000	> 100000	> 100000	> 100000	> 100000	> 100000	5050	742	361	2660	1640	95	97	growth at 0.1 µM (U-251): 104%; growth at 0.1 µM (SK-MEL-28): 95%; growth at 0.1 µM (RXF 393): 104%; growth at 0.1 µM (SN12C [5]): 100%; growth at 1 µM (SW-620): 42%; growth at 1 µM (SN12C [6]): 66%; growth at 1 µM (MCF7): 40%; growth at 1 µM (Hs-578T): 53%; growth at 10 µM (EKVX): 25%; growth at 10 µM (HT-29): -5%; growth at 10 µM (MDA-MB-435): 6%; growth at 100 µM (HCC 2998): 20%; growth at 100 µM (UACC-62): 8%
